Calls of active or inactive are those of the source. No cut-off for these calls is given here.
Columns and labels:
[1] = test system: Hepatitis C virus; assay: Synergistic antiviral activity against HCV J6/JFH/JC1 infected in human HuH7.5 cells assessed as inhibition of viral protein levels at 6.25 uM in presence of daclatasvir measured after 72 hrs by western blot analysis; assay type: functional, organism-based; conditions: Hepacivirus hominis
Method in brief: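 Huh7.5 cells infected with HCV (45 IU/cell) and simultaneously treated with compound (6.25 μM) alone, DAA alone, or both. […] Intracellular protein analysed by Western blot at 72 h. At least triplicate, mean ± SD, Student's t test.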

[2] = test system: Hepatitis C virus; assay: Synergistic antiviral activity against HCV J6/JFH/JC1 infected in human HuH7.5 cells assessed as combination index measured after 72 hrs in presence of sofosbuvir by Chou-Talalay method; assay type: functional, Hepacivirus hominis
[3] = Resistance ratio of EC50 for antiviral activity against HCV J6/JFH/JC1 harboring D168V mutant infected in human Huh7.5 cells to EC50 for antiviral activity against wild-type HCV J6/JFH/JC1 infected in human Huh7.5 cells; assay type: functional
[4] = test system: Hepatitis C virus; assay: Antiviral activity against HCV infected in human HuH7.5 cells assessed as inhibition of viral RNA levels during early stage at 6.25 to 25 uM incubated for 2 hrs prior to compound washout followed by supplementation of fresh culture medium and measured after 72 hrs by qRT-PCR analysis; assay type: functional, organism-based; conditions: Hepacivirus hominis; Huh-7; dose 6.25-25 µM
Method in brief: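 Huh7.5 cells seeded 24 h earlier, infected with HCV (150 IU/cell) with simultaneous compound or solvent control for 2 h. Cells washed with PBS and given fresh medium. Intracellular RNA (qRT-PCR) and protein (Western blot) extracted at 72 h.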

[5] = Selectivity index, ratio of CC50 for cytotoxicity against human Huh7.5 cells assessed as reduction in cell viability incubated for 72 hrs by MTT assay to EC50 for antiviral activity against HCV genotype 2a J6/JFH/JC1 infected in human Huh7.5 cells assessed as reduction in viral RNA levels measured after 72 hrs by qRT-PCR analysis; assay type: toxicity, cell-based; conditions: read-out: Ratio CC50/EC50
[6] = Antiviral activity against HCV subtype 2a J6/JFH/JC1 infected in human Huh7.5 cells assessed as reduction in viral RNA levels measured after 72 hrs by qRT-PCR analysis; conditions: Hepatitis C virus, J6/JFH/JC1, Huh7.5, 72 h
[7] = test system: Hepatitis C virus; assay: Antiviral activity against wild-type HCV infected in human HuH7.5 cells assessed as reduction in viral protein levels at 6.25 to 100 uM measured after 72 hrs by Western blot assay; assay type: functional, organism-based; conditions: Hepacivirus hominis, dose 6.25-100 µM
Method in brief: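 Huh7.5 cells seeded at 3 × 10^4/cm2 and incubated 24 h. Infected with wild-type HCVcc stock (45 IU/cell) with compound or solvent control added at the same time. After 72 h, intracellular RNA measured by one-step qRT-PCR and core protein by Western blot. EC50 by Reed & Muench method, mean ± SD from three independent experiments.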

[8] = test system: Hepacivirus hominis; assay: Inhibition of HCV NS5A
[9] = target: T1, Chondroitin sulfate N-acetylgalactosaminyltransferase 1 (Homo sapiens) (UniProt Q8TDX6); assay: Destabilization of CSGalNacT-1 in HCV infected human HuH7.5 cells assessed as reduction in CSGalNacT-1 mRNA levels at 6.25 to 100 uM measured after 72 hrs by qRT-PCR analysis; conditions: dose 6.25-100 µM
T1 sequence (whole entry): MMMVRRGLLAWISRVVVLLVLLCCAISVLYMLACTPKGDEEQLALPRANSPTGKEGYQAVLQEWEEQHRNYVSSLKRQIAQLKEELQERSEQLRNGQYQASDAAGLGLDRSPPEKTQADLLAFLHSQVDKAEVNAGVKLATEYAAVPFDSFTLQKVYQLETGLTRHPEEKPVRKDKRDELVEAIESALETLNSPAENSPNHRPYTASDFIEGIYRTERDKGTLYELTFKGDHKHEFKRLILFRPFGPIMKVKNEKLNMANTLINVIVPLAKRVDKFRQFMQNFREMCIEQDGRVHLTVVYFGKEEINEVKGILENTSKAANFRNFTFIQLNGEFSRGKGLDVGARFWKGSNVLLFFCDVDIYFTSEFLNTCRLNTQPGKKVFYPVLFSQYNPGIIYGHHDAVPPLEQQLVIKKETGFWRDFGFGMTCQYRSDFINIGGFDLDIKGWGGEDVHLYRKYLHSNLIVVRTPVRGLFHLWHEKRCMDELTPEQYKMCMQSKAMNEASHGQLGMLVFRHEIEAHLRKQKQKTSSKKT
Method in brief: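 Huh7.5 cells infected with HCV (45 IU/cell) and exposed to compound for 72 h. CSGalNAcT-1 protein measured by Western blot and mRNA by qRT-PCR. Error bars are SD of three independent experiments.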

[10] = target: T1, Chondroitin sulfate N-acetylgalactosaminyltransferase 1 (Homo sapiens); assay: Destabilization of CSGalNacT-1 in human Huh7.5 cells assessed as reduction in CSGalNacT-1 mRNA levels at 6.25 to 100 uM measured after 72 hrs by qRT-PCR analysis; assay type: cell-based; conditions: dose 6.25-100 µM

COc1cc(/C=C/c2ccccc2)c(C(=O)O)c(O)c1CC=C(C)C
Activity [1]: Active | CI [2]: 0.693 | Ratio EC50 [3]: 1.3 | Activity [4]: inactive | selectivity ratio at 72 h [5]: 40 | EC50 [6]: 3.17 µM | Activity [7]: Active | inhibition [8]: inactive | Activity [9]: inactive | Activity [10]: inactive

From ChEMBL document CHEMBL4715793 (J Med Chem, 2016)
